≈ marks a conversion by molar mass, not a printed value. Calls of active or inactive are those of the source. The calls are words filed in the database; no cut-off is given here.
Legend:
[1] = system: Enterococcus faecalis; assay: Antimicrobial activity against Enterococcus faecalis ATCC 29212 at 400 ug after 18 hrs by disc-diffusion method; format: functional
Outline: (§1)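 Disc diffusion on Mueller-Hinton II agar per CLSI; 9 mm paper discs loaded with 400 µg compound from DMSO solution, dried, placed on agar; growth inhibition zone diameter read after 18 h at 35°C.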

[2] = system: Staphylococcus aureus; assay: Antimicrobial activity against Staphylococcus aureus ATCC 6538 after 18 hrs by twofold serial microdilution method; format: functional; conditions: ATCC 6538, 18 h
[3] = system: CCRF-CEM; assay: Cytotoxicity against human CCRF-CEM cells after 96 hrs by MTT assay; format: functional
Outline: (§2)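 Leukaemia/lymphoma lines seeded at 1×10^5 cells/ml in RPMI-1640 with 10% FCS and penicillin/streptomycin; incubated with serial dilutions at 37°C, 5% CO2; viability by MTT after 96 h; value is concentration reducing proliferation by 50%, with untreated controls undergoing at least three rounds of multiplication.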

[4] = system: Mycobacterium tuberculosis; assay: Antimycobacterial activity against drug-sensitive Mycobacterium tuberculosis Spec. 192; format: functional
Outline: (§3)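 Classical test-tube successive-dilution method in Youmans' modification of Proskauer and Beck liquid medium with 10% bovine serum. Inoculum came from 14-day cultures. DMSO stock was 10 mg/mL, diluted geometrically in medium. Tubes were incubated at 37 °C. Concentrations tested were 3.1, 6.2, 12.5, 25, 50 and 100 µg/ml. MIC is the minimum concentration inhibiting growth relative to compound-free tubes.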

[5] = Cytotoxicity against human MT4 cells; format: cell-based
[6] = system: Mammalian orthoreovirus 1; assay: Antiviral activity against Reovirus type-1 ATCC VR-214 infected in BHK cells assessed as protection against virus-induced cytopathogenicity after 3 to 4 days by MTT assay; format: functional, cell-based; conditions: Mammalian orthoreovirus 1, ATCC VR-214, BHK
Outline: (§4)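 Cells seeded in 96-well plates (BHK 5x10^4, MDBK 3x10^4 cells/well), grown overnight to confluence, infected at m.o.i. 0.01 (BHK for Reo-1, MDBK for BVDV); serial compound dilutions in maintenance medium with 0.5% inactivated FBS added after 1 h; viability by MTT after 3–4 days at 37°C; EC50 for 50% protection by linear regression.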

[7] = system: Staphylococcus aureus; assay: Antimicrobial activity against Staphylococcus aureus ATCC 29213 after 18 hrs by twofold serial microdilution method; format: functional; conditions: ATCC 29213, 18 h
[8] = system: Coxsackievirus B5; assay: Antiviral activity against Human coxsackievirus B5 ATCC VR-29 infected in African green monkey Vero 76 cells assessed as reduction of virus-plaque formation after 3 days by crystal violet staining; format: functional, organism-based; conditions: Enterovirus B, ATCC VR-29, Vero, 72 h
Outline: (§5)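 Plaque reduction: Vero-76 at 2x10^5 cells/well grown to confluent monolayers, infected 2 h at 50–100 PFU/well; after removing unadsorbed virus, overlay of D-MEM, 1% inactivated FBS, 0.75% methylcellulose with or without serial compound dilutions; 3 days at 37°C, fixed and stained with crystal violet in 50% ethanol, plaques counted; EC50 by linear regression.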

[9] = system: Enterococcus hirae; assay: Antimicrobial activity against Enterococcus hirae ATCC 10541 at 400 ug after 18 hrs by disc-diffusion method; format: functional; conditions: ATCC 10541, 18 h, read-out: IZ; outline: as §1
[10] = system: WIL2-NS; assay: Cytotoxicity against human WIL2-NS cells after 96 hrs by MTT assay; format: functional; outline: as §2
[11] = Cytotoxicity against BHK cells assessed as cell viability after 48 to 96 hrs by MTT assay; format: cell-based, Mesocricetus auratus; conditions: hamster
[12] = system: Staphylococcus aureus; assay: Antimicrobial activity against Staphylococcus aureus ATCC 25923 at 400 ug after 18 hrs by disc-diffusion method; format: functional; conditions: ATCC 25923, 18 h, read-out: IZ; outline: as §1
[13] = Cytotoxicity against bovine MDBK cells assessed as cell viability after 48 to 96 hrs by MTT assay; format: cell-based, Bos taurus; conditions: cattle
[14] = system: Staphylococcus aureus; assay: Antimicrobial activity against Staphylococcus aureus ATCC 25923 after 18 hrs by twofold serial microdilution method; format: functional; conditions: ATCC 25923, 18 h
[15] = system: Bacillus subtilis; assay: Antimicrobial activity against Bacillus subtilis ATCC 6633 at 400 ug after 18 hrs by disc-diffusion method; format: functional; conditions: ATCC 6633, 18 h, read-out: IZ; outline: as §1
[16] = Antiviral activity against Bovine viral diarrhea virus 1-NADL ATCC VR-534 infected in MDBK cells assessed as protection against virus-induced cytopathogenicity after 3 to 4 days by MTT assay; format: functional, cell-based; conditions: Bovine viral diarrhea virus isolates and strains, ATCC VR-534, MDBK; outline: as §4
[17] = system: Proteus vulgaris; assay: Antimicrobial activity against Proteus vulgaris NCTC 4635 at 400 ug after 18 hrs by disc-diffusion method; format: functional; outline: as §1
[18] = system: CCRF-SB; assay: Cytotoxicity against human CCRF-SB cells after 96 hrs by MTT assay; format: functional; outline: as §2
[19] = system: Staphylococcus epidermidis; assay: Antimicrobial activity against Staphylococcus epidermidis ATCC 12228 at 400 ug after 18 hrs by disc-diffusion method; format: functional; conditions: ATCC 12228, 18 h, read-out: IZ; outline: as §1
[20] = system: Staphylococcus aureus; assay: Antimicrobial activity against Staphylococcus aureus NCTC 4163 at 400 ug after 18 hrs by disc-diffusion method; format: functional; conditions: NCTC 4163, 18 h, read-out: IZ; outline: as §1
[21] = system: Human alphaherpesvirus 1; assay: Antiviral activity against Human herpesvirus 1 KOS ATCC VR-1493 infected in African green monkey Vero 76 cells assessed as reduction of virus-plaque formation after 3 days by crystal violet staining; format: functional, organism-based; conditions: Human alphaherpesvirus 1, KOS ATCC VR1493, Vero, 72 h; outline: as §5
[22] = system: Vesicular stomatitis virus; assay: Antiviral activity against Vesicular stomatitis virus ATCC VR 1540 infected in African green monkey Vero 76 cells assessed as reduction of virus-plaque formation after 2 days by crystal violet staining; format: functional, organism-based; conditions: ATCC VR 1540, Vero, 48 h
[23] = system: Staphylococcus epidermidis; assay: Antimicrobial activity against Staphylococcus epidermidis ATCC 35984 after 18 hrs by twofold serial microdilution method; format: functional; conditions: ATCC 35984, 18 h
[24] = system: Staphylococcus epidermidis; assay: Antimicrobial activity against Staphylococcus epidermidis ATCC 35984 at 400 ug after 18 hrs by disc-diffusion method; format: functional; conditions: ATCC 35984, 18 h, read-out: IZ; outline: as §1
[25] = system: Mycobacterium tuberculosis; assay: Antimycobacterial activity against Mycobacterium tuberculosis H37Rv ATCC 25618; format: functional; outline: as §3
[26] = Cytotoxicity against African green monkey Vero 76 cells assessed as cell viability after 48 to 96 hrs by crystal violet staining; format: cell-based; conditions: chlorocebus sabaeus
[27] = system: Staphylococcus epidermidis; assay: Antimicrobial activity against Staphylococcus epidermidis ATCC 12228 after 18 hrs by twofold serial microdilution method; format: functional; conditions: ATCC 12228, 18 h
[28] = system: Human immunodeficiency virus 1; assay: Antiviral activity against HIV1 3B infected in human MT4 cells assessed as protection against virus-induced cytopathogenicity by MTT assay; format: functional, organism-based; conditions: Human immunodeficiency virus 1, 3B
[29] = system: Micrococcus luteus; assay: Antimicrobial activity against Micrococcus luteus ATCC 10240 at 400 ug after 18 hrs by disc-diffusion method; format: functional; conditions: ATCC 10240, 18 h, read-out: IZ; outline: as §1
[30] = system: Staphylococcus aureus; assay: Antimicrobial activity against Staphylococcus aureus ATCC 29213 at 400 ug after 18 hrs by disc-diffusion method; format: functional; conditions: ATCC 29213, 18 h, read-out: IZ; outline: as §1
[31] = system: Poliovirus 1; assay: Antiviral activity against Poliovirus type 1 ATCC VR-1562 infected in African green monkey Vero 76 cells assessed as reduction of virus-plaque formation after 2 days by crystal violet staining; format: functional, organism-based; conditions: Enterovirus C, ATCC VR-1562, Vero, 48 h
[32] = system: Bacillus cereus; assay: Antimicrobial activity against Bacillus cereus ATCC 11778 at 400 ug after 18 hrs by disc-diffusion method; format: functional; conditions: ATCC 11778, 18 h, read-out: IZ; outline: as §1
[33] = system: Yellow fever virus; assay: Antiviral activity against Yellow fever virus 17D infected in BHK cells assessed as protection against virus-induced cytopathogenicity after 3 to 4 days by MTT assay; format: functional, cell-based
[34] = system: Staphylococcus aureus; assay: Antimicrobial activity against Staphylococcus aureus ATCC 6538 at 400 ug after 18 hrs by disc-diffusion method; format: functional; conditions: ATCC 6538, 18 h, read-out: IZ; outline: as §1
[35] = system: Vaccinia virus; assay: Antiviral activity against Human Vaccinia virus ATCC VR-1549 infected in African green monkey Vero 76 cells assessed as reduction of virus-plaque formation after 3 days by crystal violet staining; format: functional, organism-based; conditions: Orthopoxvirus vaccinia, ATCC VR-1549, Vero, 72 h
[36] = system: Micrococcus luteus; assay: Antimicrobial activity against Micrococcus luteus ATCC 9341 at 400 ug after 18 hrs by disc-diffusion method; format: functional; conditions: ATCC 9341, 18 h, read-out: IZ; outline: as §1
[37] = system: Staphylococcus aureus; assay: Antimicrobial activity against Staphylococcus aureus NCTC 4163 after 18 hrs by twofold serial microdilution method; format: functional; conditions: NCTC 4163, 18 h
[38] = system: Candida parapsilosis; assay: Antimicrobial activity against Candida parapsilosis ATCC 22019 after 24 hrs by twofold serial microdilution method; format: functional, organism-based
[39] = system: Escherichia coli; assay: Antimicrobial activity against Escherichia coli ATCC 25922 after 18 hrs by twofold serial microdilution method; format: functional, organism-based
[40] = system: Candida albicans; assay: Antimicrobial activity against Candida albicans ATCC 90028 after 24 hrs by twofold serial microdilution method; format: functional, organism-based
[41] = system: Pseudomonas aeruginosa; assay: Antimicrobial activity against Pseudomonas aeruginosa NCTC 6749 after 18 hrs by twofold serial microdilution method; format: functional, organism-based
[42] = system: Pseudomonas aeruginosa; assay: Antimicrobial activity against Pseudomonas aeruginosa ATCC 27863 after 18 hrs by twofold serial microdilution method; format: functional, organism-based
[43] = system: Escherichia coli; assay: Antimicrobial activity against Escherichia coli NCTC 8196 after 18 hrs by twofold serial microdilution method; format: functional, organism-based
[44] = system: Bordetella bronchiseptica; assay: Antimicrobial activity against Bordetella bronchiseptica ATCC 4617 after 18 hrs by twofold serial microdilution method; format: functional, organism-based
[45] = system: Pseudomonas aeruginosa; assay: Antimicrobial activity against Pseudomonas aeruginosa ATCC 15442 after 18 hrs by twofold serial microdilution method; format: functional, organism-based
[46] = system: Escherichia coli; assay: Antimicrobial activity against Escherichia coli ATCC 10538 after 18 hrs by twofold serial microdilution method; format: functional, organism-based
[47] = system: Candida albicans; assay: Antimicrobial activity against Candida albicans ATCC 10231 after 24 hrs by twofold serial microdilution method; format: functional, organism-based

O=[N+]([O-])c1ccc(NC(=S)Nc2cccc(C(F)(F)F)c2)cc1
inhibition zone (IZ) [1]: inactive | MIC [2]: 64 µg/mL (≈ 188 µM) | CC50 [3]: 8.7 µM | MIC [4]: > 100 µg/mL | CC50 [5]: 9.2 µM | EC50 [6]: > 9.5 µM | MIC [7]: 64 µg/mL (≈ 188 µM) | EC50 [8]: > 10 µM | zone of inhibition at 400 µg/disc [9]: 13 mm | CC50 [10]: 9.4 µM | CC50 [11]: 9.5 µM | zone of inhibition at 400 µg/disc [12]: 20 mm | CC50 [13]: 10 µM | MIC [14]: 128 µg/mL (≈ 375 µM) | zone of inhibition at 400 µg/disc [15]: 15 mm | EC50 [16]: > 10 µM | inhibition zone (IZ) [17]: inactive | CC50 [18]: 8.2 µM | zone of inhibition at 400 µg/disc [19]: 13 mm | zone of inhibition at 400 µg/disc [20]: 16 mm | EC50 [21]: > 10 µM | EC50 [22]: > 10 µM | MIC [23]: 64 µg/mL (≈ 188 µM) | zone of inhibition at 400 µg/disc [24]: 12 mm | MIC [25]: 50 µg/mL (≈ 146 µM) | CC50 [26]: 10 µM | MIC [27]: 64 µg/mL (≈ 188 µM) | EC50 [28]: > 9.2 µM | zone of inhibition at 400 µg/disc [29]: 13 mm | zone of inhibition at 400 µg/disc [30]: 16 mm | EC50 [31]: > 10 µM | zone of inhibition at 400 µg/disc [32]: 15 mm | EC50 [33]: > 9.5 µM | zone of inhibition at 400 µg/disc [34]: 15 mm | EC50 [35]: > 10 µM | zone of inhibition at 400 µg/disc [36]: 13 mm | MIC [37]: 128 µg/mL (≈ 375 µM)

FC(F)(F)c1cccc(NC(=S)Nc2ccc(I)cc2)c1
CC50 [3]: 8 µM | CC50 [5]: 10 µM | EC50 [6]: > 9.4 µM | EC50 [8]: > 9.5 µM | CC50 [10]: 8 µM | Activity [38]: inactive | CC50 [11]: 9.4 µM | Activity [39]: inactive | CC50 [13]: 9.5 µM | EC50 [16]: > 9.5 µM | CC50 [18]: 9.1 µM | Activity [40]: inactive | EC50 [21]: > 9.5 µM | EC50 [22]: > 9.5 µM | Activity [41]: inactive | CC50 [26]: 9.5 µM | Activity [42]: inactive | Activity [43]: inactive | EC50 [28]: > 10.5 µM | Activity [44]: inactive | Activity [45]: inactive | EC50 [31]: > 9.5 µM | EC50 [33]: > 9.4 µM | Activity [46]: inactive | EC50 [35]: > 9.5 µM | Activity [47]: inactive
